Measurements published in PubChem BioAssay AID1899 (The Scripps Research Institute Molecular Screening Center, 2009).
Among all 300,000 compounds or so, about 1,000 (0.33%) were called active.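 How the source made its calls: active means inhibition above the mean of all tested compounds plus 3 SD, set per screening campaign (cut at about 45% in these data); inactive means the rest.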 The entries come from a sample that favours actives as a whole.

system: HCV core protein (residues 1-106) dimerization; assay: blockers of core106 self-association – biochemical, TR-FRET, high-throughput, primary screen (AID 1899); settings: TR-FRET GST/Flag-core106 dimerization, 1536-well; at 5 µM; active compounds read high
Method in brief: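 Assay system – GST-tagged and Flag-tagged HCV core protein residues 1-106 · Quantity – core106 proteins, GST 13.5 nM and Flag 17 nM · Benchmarks – unlabelled core106 and no-GST-core106 wells · Read-out basis – percent inhibition of core106 dimerization signal · Detection – time-resolved FRET, ex 340 nm, em 617 and 671 nm · Schedule – 4 h at 22.5 °C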

inhibition, inactive:
CNC(=O)C1CCN(S(=O)(=O)c2c(C)noc2/C=C/c2cccc(C)c2)CC1 -2.65%, COc1ccc(S(=O)(=O)N2CCOC2CNC(=O)C(=O)NCc2ccc(F)cc2)cc1 (stereo not drawn) -0.93%, Cc1ccc(NC(=O)CN(C)C(=O)COC(=O)C(C)(C)Oc2ccc(Cl)cc2)cc1 2.08%, C[C@@H]1CC[C@@]2(OC1)O[C@H]1C[C@H]3[C@@H]4CC=C5C[C@@H](O)[C@H](O)C[C@]5(C)C4CC[C@]3(C)[C@H]1[C@@H]2C (stereo partly drawn) -14.2%, NC(=O)CCN1CCN(S(=O)(=O)/C=C/c2ccccc2)CC1 0.92%, O=C(COc1ccc([N+](=O)[O-])cc1)Nc1ccc(N2CCCC2)cc1 9.26%, CN(CCC(=O)Nc1cc(S(=O)(=O)N(C)C)ccc1Cl)CC(=O)Nc1ccc(F)cc1 -16.6%, CCc1ccc(NC(=O)Cn2ncn3c(cc4ccccc43)c2=O)cc1 13%, CCC(c1nnnn1Cc1ccccc1)N(Cc1cc2cc(OC)ccc2[nH]c1=O)CC1CCCO1 (stereo not drawn) 9.57%, Fc1cccc(Cl)c1CSc1ccc(-c2ccco2)nn1 19.9%, CNc1nnc(-c2ccco2)s1 -7.57%, CCOC(=O)c1c(C)[nH]c(C2=NNC(=NC(C)COC)SC2)c1C (stereo not drawn) -2.46%, CCOc1ccc(-c2nnn(CC(=O)N3CCN(c4ccc(OC)cc4)CC3)n2)cc1OCC 7.89%, CCOc1ccc(/C=C(/NC(=O)c2ccccc2)C(=O)NCCC(=O)O)cc1 2.36%, CCOc1cc(NC(=S)NCCCOC)c(OCC)cc1NC(=O)c1ccco1 -1.9%, Cc1ccc(C)c(NS(=O)(=O)c2c(C)[nH]c(C)c2C(=O)N2CCCCC2)c1 -13.2%, CCCc1nc2c(c(=O)c3ccccc3n2C)c(=O)n1C1CCCCCC1 10.2%, COc1cc(OC)c(C(=S)N2CCCC2)cc1OC 4.43%, Cc1cccc(C)c1NC(=O)CN1C(=O)C(C)Oc2ccccc21 (stereo not drawn) 5.55%

inhibition, active:
O=C(CN1CCN(S(=O)(=O)/C=C/c2ccccc2)CC1)NC(=O)NCc1ccco1 47.9%, N#CC1=C(N)Oc2c(sc3ccccc23)C1c1ccco1 (stereo not drawn) 54.5%, Clc1ccccc1CSc1nnc(-c2ccco2)c(-c2ccco2)n1 60.8%, O=[N+]([O-])C(=c1ccc2c(c1)N1C3=C(CCCC3)CC3CCCCC31N=2)[N+](=O)[O-] (stereo not drawn) 62.9%
